According to ChEMBL document CHEMBL1148762, “Lysosome and HER3 (ErbB3) selective anticancer agent kahalalide F: semisynthetic modifications and antifungal lead-exploration studies” (J Med Chem, 2007):
In brackets after ≈: the same amount, converted by molar mass. Activity calls are given as the source filed them. The calls are words filed in the database; no cut-off is given here.

Assays:
Fusarium proliferatum [1] = assay: Fungistatic activity against Fusarium proliferatum at 30 uM after 72 hrs by microtiter plate assay; format: functional, organism-based
In short: (§1)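 Conidia come from 7-day potato dextrose agar cultures, filtered and set photometrically (625 nm) to 3 × 10^5 conidia/mL. They are exposed to compound at 30 µM in 96-well microdilution broth at 24 ± 1 °C under a 12 h photoperiod. After 72 h, 20 µL per well is subcultured on drug-free potato dextrose agar at 28 °C for 3 days. No regrowth is scored fungicidal; regrowth is scored fungistatic.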

Fusarium solani [2] = assay: Fungicidal activity against Fusarium solani at 30 uM after 72 hrs by microtiter assay; format: functional, organism-based
In short: (§2)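 After 72 h of microtiter broth exposure at 30 µM, 20 µL from each well was plated onto compound-free potato dextrose agar and incubated 3 days at 28 °C. No regrowth was scored fungicidal; regrowth was scored fungistatic.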

Fusarium oxysporum [3] = assay: Fungicidal activity against Fusarium oxysporum at 30 uM after 72 hrs by microtiter plate assay; format: functional, organism-based; in short: as §2
Fusarium proliferatum [4] = assay: Antimicrobial activity against Fusarium proliferatum at 0.3 uM after 72 hrs by microtiter assay; format: functional
In short: (§3)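 96-well microdilution broth assay with conidia (3 × 10^5 conidia/mL, harvested from 7-day PDA cultures and filtered) against F. oxysporum, F. proliferatum and F. solani at 0.3, 3 and 30 µM. Plates were held at 24 ± 1 °C under a 12 h photoperiod. Growth was read at 620 nm at 24, 48 and 72 h and reported as percent inhibition from mean absorbance with standard error.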

Fusarium proliferatum [5] = assay: Antimicrobial activity against Fusarium proliferatum at 3 uM after 48 hrs by microtiter assay; format: functional; in short: as §3
Fusarium proliferatum [6] = assay: Antimicrobial activity against Fusarium proliferatum at 3 uM after 72 hrs by microtiter assay; format: functional; in short: as §3
Fusarium proliferatum [7] = assay: Antimicrobial activity against Fusarium proliferatum at 0.3 uM after 48 hrs by microtiter assay; format: functional; in short: as §3
Fusarium oxysporum [8] = assay: Antimicrobial activity against Fusarium oxysporum at 0.3 uM after 48 hrs by microtiter assay; format: functional; in short: as §3
Fusarium oxysporum [9] = assay: Antimicrobial activity against Fusarium oxysporum at 0.3 uM after 72 hrs by microtiter assay; format: functional; in short: as §3
Fusarium solani [10] = assay: Antimicrobial activity against Fusarium solani at 0.3 uM after 48 hrs by microtiter assay; format: functional; in short: as §3
Fusarium solani [11] = assay: Antimicrobial activity against Fusarium solani at 0.3 uM after 72 hrs by microtiter assay; format: functional; in short: as §3
Fusarium oxysporum [12] = assay: Antimicrobial activity against Fusarium oxysporum at 3 uM after 48 hrs by microtiter assay; format: functional; in short: as §3
Fusarium oxysporum [13] = assay: Antimicrobial activity against Fusarium oxysporum at 3 uM after 72 hrs by microtiter assay; format: functional; in short: as §3
Fusarium solani [14] = assay: Antimicrobial activity against Fusarium solani at 3 uM after 48 hrs by microtiter assay; format: functional; in short: as §3
Fusarium solani [15] = assay: Antimicrobial activity against Fusarium solani at 3 uM after 72 hrs by microtiter assay; format: functional; in short: as §3
Fusarium oxysporum [16] = assay: Antimicrobial activity against Fusarium oxysporum at 30 uM after 48 hrs by microtiter assay; format: functional; in short: as §3
Fusarium oxysporum [17] = assay: Antimicrobial activity against Fusarium oxysporum at 30 uM after 72 hrs by microtiter assay; format: functional; in short: as §3
Fusarium solani [18] = assay: Antimicrobial activity against Fusarium solani at 30 uM after 48 hrs by microtiter assay; format: functional; in short: as §3
Fusarium solani [19] = assay: Antimicrobial activity against Fusarium solani at 30 uM after 72 hrs by microtiter assay; format: functional; in short: as §3
Fusarium proliferatum [20] = assay: Antimicrobial activity against Fusarium proliferatum at 30 uM after 48 hrs by microtiter assay; format: functional; in short: as §3
Fusarium proliferatum [21] = assay: Antimicrobial activity against Fusarium proliferatum at 30 uM after 72 hrs by microtiter assay; format: functional; in short: as §3
Fusarium solani [22] = assay: Fungistatic activity against Fusarium solani at 30 uM after 72 hrs by microtiter plate assay; format: functional, organism-based; in short: as §1
Fusarium oxysporum [23] = assay: Fungistatic activity against Fusarium oxysporum at 30 uM after 72 hrs by microtiter plate assay; format: functional, organism-based; in short: as §1
Escherichia coli = assay: Antimicrobial activity against Escherichia coli; format: functional, organism-based
Staphylococcus aureus = assay: Antimicrobial activity against methicillin-resistant Staphylococcus aureus; format: functional, organism-based
Fusarium proliferatum [24] = assay: Fungicidal activity against Fusarium proliferatum at 30 uM after 72 hrs by microtiter plate assay; format: functional, organism-based; in short: as §2
Aspergillus fumigatus = assay: Antimicrobial activity against Aspergillus fumigatus ATCC 90906; format: functional, organism-based
Cryptococcus neoformans = assay: Antimicrobial activity against Cryptococcus neoformans ATCC 90113; format: functional, organism-based
Candida albicans = assay: Antimicrobial activity against Candida albicans ATCC 90028; format: functional, organism-based
[25] = system: Mycobacterium intracellulare; assay: Antimicrobial activity against Mycobacterium intracellular ATCC 23068; format: functional, organism-based
[26] = system: Mycobacterium tuberculosis; assay: Antibacterial activity against Mycobacterium tuberculosis H37Rv at 16 ug/mL by micro plate alamar blue assay; format: functional
In short: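 M. tuberculosis H37Rv ATCC 27294 grown in BACTEC 12B medium; microplate Alamar blue assay (MABA). Primary screen at a single concentration of 16 µg/mL, read as percent inhibition.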

[27] = system: Mycobacterium tuberculosis; assay: Antibacterial activity against Mycobacterium tuberculosis H37Rv by micro plate alamar blue assay; format: functional

| SMILES | Activity (Fusarium proliferatum [1]) | Activity (Fusarium solani [2]) | Activity (Fusarium oxysporum [3]) | inhibition at 0.3 µM (Fusarium proliferatum [4]) [%] | inhibition at 3 µM (Fusarium proliferatum [5]) [%] | inhibition at 3 µM (Fusarium proliferatum [6]) [%] | inhibition at 0.3 µM (Fusarium proliferatum [7]) [%] | inhibition at 0.3 µM (Fusarium oxysporum [8]) [%] | inhibition at 0.3 µM (Fusarium oxysporum [9]) [%] | inhibition at 0.3 µM (Fusarium solani [10]) [%] | inhibition at 0.3 µM (Fusarium solani [11]) [%] | inhibition at 3 µM (Fusarium oxysporum [12]) [%] | inhibition at 3 µM (Fusarium oxysporum [13]) [%] | inhibition at 3 µM (Fusarium solani [14]) [%] | inhibition at 3 µM (Fusarium solani [15]) [%] | inhibition at 30 µM (Fusarium oxysporum [16]) [%] | inhibition at 30 µM (Fusarium oxysporum [17]) [%] | inhibition at 30 µM (Fusarium solani [18]) [%] | inhibition at 30 µM (Fusarium solani [19]) [%] | inhibition at 30 µM (Fusarium proliferatum [20]) [%] | further results |
| --- | --- | --- | --- | --- | --- | --- | --- | --- | --- | --- | --- | --- | --- | --- | --- | --- | --- | --- | --- | --- | --- |
| C/C=C1\NC(=O)[C@H](Cc2ccccc2)NC(=O)[C@@H](C(C)C)NC(=O)[C@@H]([C@@H](C)CC)NC(=O)[C@H](NC(=O)[C@H](NC(=O)[C@H](CCCNCc2cccs2)NC(=O)[C@H]2CCCN2C(=O)[C@@H](NC(=O)[C@H](NC(=O)[C@H](NC(=O)[C@@H](NC(=O)CCCC(C)C)C(C)C)[C@H](C)O)C(C)C)C(C)C)[C@@H](C)CC)[C@@H](C)OC(=O)[C@H](C(C)C)NC1=O | Active | Active | Active |  |  |  |  |  |  |  |  |  |  |  |  |  |  |  |  |  |  |
| O=C1C2CC=CCC2C(=O)N1SC(Cl)(Cl)Cl (centres undefined) [CAPTAN] | Active |  |  | 3 | 12 | 0 | 6 | 0.2 | 0 | 0 | 0 | 7.6 | 0 | 5.1 | 0 | 99.5 | 98.1 | 90.7 | 47.9 | 100 | inhibition at 30 µM (Fusarium proliferatum [21]): 100%; Activity (Fusarium solani [22]): Active; Activity (Fusarium oxysporum [23]): Active |
| C/C=C(\NC(=O)[C@H](Cc1ccccc1)NC(=O)[C@H](NC(=O)[C@H](NC(=O)[C@H](NC(=O)[C@H](NC(=O)[C@H](CCCN)NC(=O)[C@H]1CCCN1C(=O)[C@@H](NC(=O)[C@H](NC(=O)[C@H](NC(=O)[C@@H](NC(=O)CCCC(C)C)C(C)C)[C@H](C)O)C(C)C)C(C)C)[C@@H](C)CC)[C@@H](C)O)[C@@H](C)CC)C(C)C)C(=O)N[C@H](C(=O)O)C(C)C |  |  |  |  |  |  |  |  |  |  |  |  |  |  |  |  |  |  |  |  | Activity (Escherichia coli): inactive; Activity (Staphylococcus aureus): inactive |
| C/C=C1\NC(=O)[C@H](Cc2ccccc2)NC(=O)[C@@H](C(C)C)NC(=O)[C@@H]([C@@H](C)CC)NC(=O)[C@H](NC(=O)[C@H](NC(=O)[C@H](CCCNCc2ccncc2)NC(=O)[C@H]2CCCN2C(=O)[C@@H](NC(=O)[C@H](NC(=O)[C@H](NC(=O)[C@@H](NC(=O)CCCC(C)C)C(C)C)[C@H](C)O)C(C)C)C(C)C)[C@@H](C)CC)[C@@H](C)OC(=O)[C@H](C(C)C)NC1=O |  | Active |  |  |  |  |  |  |  |  |  |  |  |  |  |  |  |  |  |  | Activity (Fusarium proliferatum [24]): Active; Activity (Fusarium oxysporum [23]): Active |
| C/C=C1\NC(=O)[C@H](Cc2ccccc2)NC(=O)[C@@H](C(C)C)NC(=O)[C@@H]([C@@H](C)CC)NC(=O)[C@H](NC(=O)[C@H](NC(=O)[C@H](CCCN)NC(=O)[C@H]2CCCN2C(=O)[C@@H](NC(=O)[C@H](NC(=O)[C@H](NC(=O)[C@@H](NC(=O)CCCC(C)C)C(C)C)[C@H](C)OC(C)=O)C(C)C)C(C)C)[C@@H](C)CC)[C@@H](C)OC(=O)[C@H](C(C)C)NC1=O |  | Active |  | 0.3 | 0 | 0.3 | 0 | 0 | 0 | 0 | 0 | 0 | 0 | 0 | 0 | 78.5 | 74.4 | 80.9 | 96.7 | 70.8 | IC50 (Aspergillus fumigatus): 3.38 µM; MFC (Aspergillus fumigatus): 10 µM (≈ 15.2 µg/mL); MIC (Aspergillus fumigatus): 10 µM (≈ 15.2 µg/mL); IC50 (Cryptococcus neoformans): 1.89 µM; MFC (Cryptococcus neoformans): 5 µM (≈ 7.6 µg/mL); MIC (Cryptococcus neoformans): 5 µM (≈ 7.6 µg/mL); IC50 (Candida albicans): 3.28 µM; MFC (Candida albicans): 20 µM (≈ 30.4 µg/mL); MIC (Candida albicans): 10 µM (≈ 15.2 µg/mL); IC50 [25]: 14.3 µM; MBC [25]: > 20 µM; MIC [25]: > 20 µM; inhibition at 16 µg/mL [26]: 94%; MIC [27]: 15.4 mg/L (≈ 10.1 µM); inhibition at 30 µM (Fusarium proliferatum [21]): 34.7%; Activity (Fusarium proliferatum [24]): Active; Activity (Fusarium oxysporum [23]): Active |
| CC(C)CCC[C@H]1CC(=O)N[C@H](Cc2c[nH]c3ccccc23)C(=O)N2CCC[C@H]2C(=O)N[C@@H](CCCNC(=N)N)C(=O)O1 [KAHALALIDE D] |  |  |  |  |  |  |  |  |  |  |  |  |  |  |  |  |  |  |  |  | IC50 (Aspergillus fumigatus): > 33.6 µM; IC50 (Cryptococcus neoformans): > 33.6 µM; Activity (Escherichia coli): inactive; Activity (Staphylococcus aureus): inactive; IC50 (Candida albicans): > 33.6 µM; IC50 [25]: > 33.6 µM; inhibition at 16 µg/mL [26]: 49% |
| C/C=C1\NC(=O)[C@H](Cc2ccccc2)NC(=O)[C@@H](C(C)C)NC(=O)[C@@H]([C@@H](C)CC)NC(=O)[C@H](NC(=O)[C@H](NC(=O)[C@H](CCCN)NC(=O)[C@H]2CCCN2C(=O)[C@@H](NC(=O)[C@H](NC(=O)[C@H](NC(=O)[C@@H](NC(=O)CCCC(C)C)C(C)C)C(C)=O)C(C)C)C(C)C)[C@@H](C)CC)[C@@H](C)OC(=O)[C@H](C(C)C)NC1=O | Active | Active | Active |  |  |  |  |  |  |  |  |  |  |  |  |  |  |  |  |  |  |
| C[C@@H]1[C@H](O)[C@@H](C)/C=C/C=C/C=C/C=C/C=C/C=C/C=C/[C@H](O[C@@H]2O[C@H](C)[C@@H](O)[C@H](N)[C@@H]2O)C[C@@H]2O[C@](O)(C[C@@H](O)C[C@@H](O)[C@H](O)CC[C@@H](O)C[C@@H](O)CC(=O)O[C@H]1C)C[C@H](O)[C@H]2C(=O)O [AMPHOTERICIN B] |  | Active | Active | 0 | 7.9 | 0 | 0 | 0 | 0 | 0 | 0.1 | 12.5 | 0 | 18.1 | 0 | 99.7 | 87.1 | 100 | 98.1 | 99.8 | IC50 (Aspergillus fumigatus): 1.32 µM; MFC (Aspergillus fumigatus): 2.5 µM (≈ 2.31 µg/mL); MIC (Aspergillus fumigatus): 2.5 µM (≈ 2.31 µg/mL); IC50 (Cryptococcus neoformans): 0.79 µM; MFC (Cryptococcus neoformans): 0.06 µM (≈ 0.0554 µg/mL); MIC (Cryptococcus neoformans): 0.016 µM (≈ 0.0148 µg/mL); IC50 (Candida albicans): 0.25 µM; MFC (Candida albicans): 1.25 µM (≈ 1.16 µg/mL); MIC (Candida albicans): 0.625 µM (≈ 0.578 µg/mL); inhibition at 30 µM (Fusarium proliferatum [21]): 79%; Activity (Fusarium proliferatum [24]): Active |
